Data as given in ChEMBL document CHEMBL1139110, “Structure-activity relationships of some taxoids as multidrug resistance modulator” (Bioorg Med Chem Lett, 2007).
Values after ≈ are worked out from the molar mass of the structure shown.

Tests used:
[1] = Effect on calcein accumulation in multidrug-resistant human 2780AD cells at 25 ug/ml relative to control; assay type: functional, A2780 ADR
How it was run: (§1)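 Multidrug-resistant human ovarian cancer 2780AD cells were exposed to test compounds at […], with verapamil as the positive control. Calcein accumulated in the cells was measured relative to a control experiment. Values are the mean of triplicate determinations.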

[2] = Effect on calcein accumulation in multidrug-resistant human 2780AD cells at 0.25 ug/ml relative to control; assay type: functional, A2780 ADR; how it was run: as §1
[3] = system: HepG2; test: Cytotoxicity againt human HepG2 cells; assay type: functional, cell-based
How it was run: (§2)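 IC50 was determined against WI-38, VA-13 and HepG2 cells and is given as the mean of duplicate determinations.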

[4] = Effect on calcein accumulation in multidrug-resistant human 2780AD cells at 2.5 ug/ml relative to control; assay type: functional, A2780 ADR; how it was run: as §1
[5] = system: WI-38 VA13; test: Cytotoxicity againt human VA13 cells; assay type: functional, cell-based; how it was run: as §2
[6] = Cytotoxicity againt human WI38 cells; assay type: cell-based; details: WI-38; how it was run: as §2
[7] = Cytotoxicity againt multidrug-resistant human 2780AD cells; assay type: functional, cell-based; details: A2780 ADR
How it was run: (§3)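 Each drug was tested alone or with a modulator added at final […]; verapamil was the reference modulator. Values are the mean of triplicate determinations.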

[8] = system: A2780; test: Cytotoxicity againt human A2780 cells; assay type: functional, cell-based; how it was run: as §3

| SMILES | Activity [1] [%] | Activity [2] [%] | IC50 [3] [µg/mL] | Activity [4] [%] | IC50 [5] [µg/mL] | IC50 [6] [µg/mL] | IC50 [7] [nM] | IC50 [8] [nM] |
| --- | --- | --- | --- | --- | --- | --- | --- | --- |
| CC(=O)O[C@@H]1[C@@H]2CC(=O)C(C)=C([C@@H](OC(C)=O)[C@H](OC(C)=O)[C@]3(C)CC[C@H](O)[C@@](O)(CO)[C@@H]13)C2(C)C | 88 | 79 | > 100 | 94 | 9.73 (≈ 19.1 µM) | 85.3 (≈ 167 µM) |  |  |
| CC(=O)OC[C@]1(O)[C@@H](O)CC[C@@]2(C)[C@@H](OC(C)=O)[C@H](OC(C)=O)C3=C(C)C(=O)C[C@@H]([C@@H](O)[C@@H]21)C3(C)C | 126 | 88 | > 100 | 97 | 8.47 (≈ 16.6 µM) | > 100 |  |  |
| CC1=C2[C@@H](O)[C@H](O)[C@]3(C)CC[C@H]4OC[C@@]4(O)[C@H]3[C@H](OC(=O)c3ccccc3)[C@H](CC1=O)C2(C)C | 106 | 105 | 67.7 (≈ 144 µM) | 110 | > 100 | > 100 |  |  |
| CC(=O)O[C@@H]1[C@@H]2C[C@H](O)C(C)=C([C@@H](OC(C)=O)[C@H](OC(C)=O)[C@]3(C)CC[C@H]4OC[C@@]4(O)[C@@H]13)C2(C)C | 95 | 94 | > 100 | 95 | 81.5 (≈ 165 µM) | 8.39 (≈ 17 µM) |  |  |
| CC(=O)O[C@H]1C(=O)[C@]2(C)CC[C@H]3OC[C@@]3(O)[C@H]2[C@H](OC(=O)c2ccccc2)[C@@H]2C[C@H](O)C(C)=C1C2(C)C | 163 | 96 | 69.9 (≈ 136 µM) | 129 | 77 (≈ 150 µM) | 54.2 (≈ 106 µM) |  |  |
| CC(=O)O[C@H]1[C@H](O)C2=C(C)C(=O)C[C@@H]([C@@H](OC(=O)c3ccccc3)[C@H]3[C@@]1(C)CC[C@H]1OC[C@]13O)C2(C)C | 134 | 115 | 43.2 (≈ 84.3 µM) | 118 | 67 (≈ 131 µM) | 0.67 (≈ 1.31 µM) |  |  |
| CC(=O)O[C@@H]1[C@@H]2C[C@@H](O)C(C)=C([C@@H](OC(C)=O)[C@H](OC(C)=O)[C@]3(C)CC[C@H]4OC[C@@]4(O)[C@@H]13)C2(C)C | 96 | 82 | > 100 | 95 | > 100 | 76.2 (≈ 154 µM) |  |  |
| CC(=O)O[C@H]1C(=O)[C@]2(C)CC[C@H]3OC[C@@]3(O)[C@H]2[C@H](OC(=O)c2ccccc2)[C@@H]2CC(=O)C(C)=C1C2(C)C | 137 | 101 | 30.1 (≈ 59 µM) | 120 | 7.93 (≈ 15.5 µM) | 7.38 (≈ 14.5 µM) |  |  |
| CC(=O)O[C@@H]1C2=C(C)C(=O)C[C@@H]([C@@H](OC(=O)c3ccccc3)[C@H]3[C@@](C)(CC[C@H]4OC[C@]43O)[C@H]1OC(C)=O)C2(C)C | 135 | 97 | 7.32 (≈ 13.2 µM) | 119 | 51.9 (≈ 93.6 µM) | 0.82 (≈ 1.48 µM) |  |  |
| CC(=O)OC[C@]1(O)[C@@H](O)CC[C@@]2(C)[C@@H](OC(C)=O)[C@H](OC(C)=O)C3=C(C)C(=O)C[C@@H]([C@@H](OC(=O)/C=C/c4ccccc4)[C@@H]21)C3(C)C | 145 | 88 | 2.14 (≈ 3.34 µM) | 116 | 82.3 (≈ 128 µM) | 68.1 (≈ 106 µM) |  |  |
| CC(=O)O[C@H]1C(=O)[C@]2(C)CC[C@H](O)[C@@](O)(CO)[C@H]2[C@H](OC(=O)c2ccccc2)[C@@H]2CC(=O)C(C)=C1C2(C)C | 112 | 88 | 33.4 (≈ 63.2 µM) | 114 | 59.6 (≈ 113 µM) | 57.4 (≈ 109 µM) |  |  |
| CC(=O)O[C@@H]1C2=C(C)C(=O)C[C@@H]([C@@H](OC(=O)c3ccccc3)[C@H]3[C@@](C)(CC[C@H]4OC[C@]43O)[C@H]1O)C2(C)C | 140 | 99 | 77.7 (≈ 152 µM) | 102 | > 100 | 42.3 (≈ 82.5 µM) |  |  |
| CC(=O)O[C@@]12CO[C@@H]1C[C@H](O)[C@@]1(C)C(=O)[C@H](O)C3=C(C)[C@@H](O)C[C@@](O)([C@@H](OC(=O)c4ccccc4)[C@H]21)C3(C)C | 93 | 95 |  | 90 |  |  |  |  |
| CC(=O)O[C@@H]1[C@@H]2CC(=O)C(C)=C([C@@H](OC(C)=O)[C@H](OC(C)=O)[C@]3(C)CC[C@H]4OC[C@@]4(O)[C@@H]13)C2(C)C | 123 | 115 | > 100 | 120 | > 100 | 77 (≈ 156 µM) |  |  |
| COc1ccc(CCN(C)CCCC(C#N)(c2ccc(OC)c(OC)c2)C(C)C)cc1OC (stereo unspecified) | 140 | 99 |  | 103 |  |  |  |  |
| CC(=O)O[C@H]1C(=O)[C@@]2(C)[C@H]([C@H](OC(=O)c3ccccc3)[C@]3(O)C[C@H](O)C(C)=C1C3(C)C)[C@]1(OC(C)=O)CO[C@@H]1C[C@@H]2O [BACCATIN III] | 81 | 93 | 9.91 (≈ 16.9 µM) | 84 | 0.84 (≈ 1.43 µM) | 16.1 (≈ 27.4 µM) |  |  |
| COc1cccc2c1C(=O)c1c(O)c3c(c(O)c1C2=O)C[C@@](O)(C(=O)CO)C[C@@H]3O[C@H]1C[C@H](N)[C@H](O)[C@H](C)O1 [DOXORUBICIN] |  |  |  |  |  |  | 909 | 13 |
| CC(=O)O[C@H]1C(=O)[C@@]2(C)[C@H]([C@H](OC(=O)c3ccccc3)[C@]3(O)C[C@H](OC(=O)[C@H](O)[C@@H](NC(=O)c4ccccc4)c4ccccc4)C(C)=C1C3(C)C)[C@]1(OC(C)=O)CO[C@@H]1C[C@@H]2O [PACLITAXEL] |  |  |  |  |  |  | 535 | 0.7 |
| CC[C@]1(O)C[C@H]2CN(CCc3c([nH]c4ccccc34)[C@@](C(=O)OC)(c3cc4c(cc3OC)N(C=O)[C@H]3[C@@](O)(C(=O)OC)[C@H](OC(C)=O)[C@]5(CC)C=CCN6CC[C@]43[C@@H]65)C2)C1 [VINCRISTINE] |  |  |  |  |  |  | 895 | 0.9 |
